Screening results from PubChem BioAssay.
GSH bead fluor: compound fluoresces at 488/530 nm on GSH beads | GSH beads flow cytometry, compound fluorescence 488/530 nm; stronger effect = higher value | fluorescence (KMESF) at 10 µM | actives 0.25% (n = 190,000); in the data active = fluorescence above about 89;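 also: glutathione beads carrying GST-tagged Bcl family fusion proteins plus one bare bead set; values are compound well signal with DMSO vehicle wells as background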
Avidin bead fluor: compound fluoresces at 488/530 nm on avidin beads; compound fluorescence 488/530 nm, flow cytometry; stronger effect = higher value; fluorescence (KMESF) at 10 µM; actives 0.38% (n = 220,000); AID 1775; in the data active = fluorescence above about 47
L major viab: inhibitors of Leishmania major promastigote growth; Leishmania major promastigotes, resazurin fluorescence viability; inhibition, % at 10 µM; actives 9% (n = 200,000);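 also: promastigotes grown with compound for 44 hours at 28 °C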
PKD1 inh: PKD1 (human) kinase inhibition; Q15139; PKD1 kinase fluorescence polarization assay; inhibition, % (no concentration beside the values); actives 0.056% (n = 200,000); AID 797
ABCG2 inh: inhibitors of human ABCG2 transporter, ABCB1 counter-screen | IgMXP3 cells, JC-1 efflux, flow cytometry | actives 0.1% (n = 190,000) | Q9UNQ0 | inhibition, % at 6.6 µM;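 active = inhibition above 80%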;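 also: 0% = DMSO and 100% = nicardipine control wells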
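Test system: IgMXP3 (ABCG2) plus far-red-tagged CCRF-Adr (ABCB1) cells / Amount: 3 million cells/mL in well / Reagent: JC-1 transporter substrate / Timing: 10 min compound exposure, 25 °C / Signal: flow cytometry, 530 nm JC-1 signal / Read-out: percent efflux inhibition, scaled nicardipine 100% to DMSO 0% / Benchmarks: nicardipine as high control, DMSO as low control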
ABCB1 inh: inhibitors of human ABCB1 transporter, ABCG2 counter-screen. CCRF-Adr cells, JC-1 efflux, flow cytometry. actives 0.067% (n = 190,000). inhibition, % at 6.6 µM. AID 1326; in the data active = inhibition above about 40%;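 also: 0% = vehicle and 100% = reference inhibitor; higher value means more JC-1 retained so stronger ABCB1 efflux block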
Starred values were filed as active, the others as inactive; nt = no result given. Shown is part of a subset that was picked to be rich in hits. Rule as the data show it, unless noted: active = inhibition above about 50%; inactive = the rest.

SMILES	GSH bead fluor	Avidin bead fluor	L major viab	PKD1 inh	ABCG2 inh	ABCB1 inh
O=S(=O)(Nc1ccc2c(c1)nc1n2CCOC1)c1ccc(Cl)cc1	7	13	11.8	-0.3	5.4	1.1
O=C(O)C1C2C=CC(C2)C1C(=O)NCCc1cccc(Cl)c1 (configuration not stated)	28	48*	-3.8	-1.5	13.3	1.9
Cc1cc(/C=N/Nc2nc(N3CCOCC3)nc(N3CCOCC3)n2)c(C)n1-c1ccccc1	21	58*	7.7	-3.1	1.8	0.6
Cc1ccc(C2(c3noc(CN(C)CC4CCCCO4)n3)CCCC2)cc1 (configuration not stated)	55	10	-6.7	0.2	2.6	0.5
COc1ccc(NC(=O)N2CCN(c3nc(-c4cccc(OC)c4)cs3)CC2)cc1	18	36	79.3*	-13.6	59.9	2.8
CC(C)NC(=S)N=Nc1c(O)[nH]c2ccc(C(C)C)cc12	12	20	91.2*	-3.9	22.4	-1.8
NS(=O)(=O)c1ccc(Nc2nc3ccccc3nc2NS(=O)(=O)c2cccc([N+](=O)[O-])c2)cc1	27	12	-5.1	-6.0	-1.1	-0.5
O=C(NNC(=O)C12CC3CC(CC(C3)C1)C2)c1cnccn1	3	6	88.7*	1.7	-7.0	-0.7
O=C(CN1CCCCC1)NC(=O)NC1CCCC1	11	21	-2.1	-10.0	0.5	0.0
CC(=O)Nc1ccc(NC(=O)C(C)OC(=O)c2ccc(C)s2)cc1 (configuration not stated)	9	9	10.6	-1.8	4.8	1.2
CCOC(=O)c1c(NC(=O)CN2CCCCC2)sc(CN(C)C)c1-c1ccccc1	15	15	52.5*	2.1	7.4	-0.7
COc1ccc(N/N=C(\C#N)C(=N)N2CCCCC2)cc1	nt	6	nt	nt	nt	nt
O=S(=O)(c1ccc(F)cc1)N1CCC(N2CCCCCC2)CC1	26	13	98.0*	0.8	-1.0	0.2
NC(=O)c1c(/N=C/c2cccs2)sc2c1CCCC2	nt	3	nt	nt	nt	nt
O=S(=O)(c1ccc(-c2csc(=Nc3ccccc3)n2CCCN2CCOCC2)cc1)N1CCOCC1	9	nt	93.6*	-2.0	5.6	2.4
COc1ccc(CNC(=O)C(C)Cc2ccccc2)cc1O (configuration not stated)	17	9	-6.0	-1.6	-0.9	1.0
COc1ccc([N+](=O)[O-])cc1NC(=O)C(C)Sc1nc(-c2ccccc2)cs1 (configuration not stated)	20	13	7.5	-13.5	26.3	1.2
CCSc1nc(C)cc(C)c1S(=O)(=O)c1ccccc1C	55	8	88.1*	-6.1	6.7	0.2
O=C(CCC1CCCC1)NCCCN1CCOCC1	48	14	67.1*	3.9	0.0	-0.2
S=C1NCN(Cc2cccnc2)CN1c1cccc2ccccc12	nt	1	nt	nt	nt	nt
COc1ccc(/C=c2\s/c(=C(/C#N)C(=O)NCc3ccco3)n(-c3ccccc3)c2=O)cc1	3	8	61.9*	-13.0	6.6	-0.1
CN1CCC(OC(=O)c2cccc(Br)c2)CC1	38	18	93.1*	-2.3	12.3	-0.2
O=C(CN1CCCC1=O)NC1C2CC3CC(C2)CC1C3 (configuration not stated)	12	13	42.7	-9.2	3.2	0.0
CN=c1scc(-c2ccc(F)cc2)n1/N=C/c1ccc(O)c(O)c1	64	10	100.0*	-9.4	-0.7	-0.5
CCn1c(SCC(=O)Nc2ccc(N3CCOCC3)c(Cl)c2)nnc1-c1ccc(N)cc1	22	28	73.5*	3.6	0.3	0.2
Cc1sc2ncnc(SCC(=O)N3c4ccccc4Sc4ccc(Cl)cc43)c2c1C	13	3	2.4	-3.2	-8.3	-0.6
CN1CCCN(C(=O)c2cc(-c3ccc(Cl)c(Cl)c3Cl)nc3ccccc23)CC1	10	12	55.2*	-4.6	2.1	4.7
COC(=O)c1ccc(NC(=O)C(=O)N2CCN(C(=S)NCCc3ccccc3)CC2)cc1	11	16	72.2*	-6.7	49.7	1.3
